The results in this text go back to ChEMBL document CHEMBL1155837 (Bioorg Med Chem Lett, 2008).

For data set [1], the system named is Human alphaherpesvirus 1. Nature of the data set: Antiviral activity against acyclovir-resistant and thymidine kinase deficient HSV1 KOS in HEL cells assessed as inhibition of virus induced cytopathicity within 48 hrs. The data set is classed as functional, organism-based. As to conditions: Human alphaherpesvirus 1, KOS. The method, boiled down: (§1)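 Confluent HEL fibroblast cultures were inoculated with 100 CCID50 of virus per well. After 1 h adsorption, residual virus was removed and cells were incubated with serial dilutions of compound.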
(Protection from cytopathic effect is a common read-out in antiviral testing.)

The nature of data set [2]: Cytotoxicity against HEL cells assessed as alteration of cell morphology. The data set is classed as cell-based. As to conditions: human. A digest of the protocol:
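In HEL cells, the MCC is the minimal compound concentration producing a microscopically visible change in cell morphology.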

Data set [3] is described as follows: Cytotoxicity against HEL cells assessed as inhibition of cell proliferation. It is filed as cell-based. As to conditions: human.
Data set [4] deals with Human alphaherpesvirus 3. Nature of the data set: Antiviral activity against TK+ VZV OKA infected HEL cells assessed as reduction in virus plaque formation after 5 days. It is filed as functional, organism-based. As to conditions: Human alphaherpesvirus 3, OKA, 120 h.
The test system of data set [5] is Human alphaherpesvirus 2. The data set can be described thus: Antiviral activity against acyclovir-resistant HSV2 ACR in african green monkey Vero cells assessed as inhibition of virus plaque formation. It is filed as functional, organism-based. As to conditions: Human alphaherpesvirus 2, ACR. The method, boiled down:
(§2)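 Vero cells were grown to density in DMEM with 10% fetal bovine serum, L-glutamine, penicillin and streptomycin, then preincubated 30 min with drug and kept in drug throughout. They were infected with 100 pfu per well, adsorbed 45 min and overlaid with 1.2% Avicel in DMEM. After 3 days, plaques were stained with crystal violet and counted.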

In data set [6] the test system is Human alphaherpesvirus 3. The data set can be described thus: Antiviral activity against thymidine kinase deficient VZV 07/1 infected HEL cells assessed as reduction in virus plaque formation after 5 days. The data set is classed as functional, organism-based. As to conditions: Human alphaherpesvirus 3, 07/1, HEL, 120 h.
Data set [7] concerns Human alphaherpesvirus 2. The data set can be described thus: Antiviral activity against HSV2 G in HEL cells assessed as inhibition of virus induced cytopathicity within 48 hrs. The data set is classed as functional, organism-based. As to conditions: Human alphaherpesvirus 2, strain G. The method, boiled down: as §1
For data set [8], the system named is Human alphaherpesvirus 3. The data set can be described thus: Antiviral activity against TK+ VZV YS infected HEL cells assessed as reduction in virus plaque formation after 5 days. It is filed as functional, organism-based. As to conditions: Human alphaherpesvirus 3, YS, 120 h.
Data set [9] deals with Human alphaherpesvirus 2. The data set can be described thus: Antiviral activity against acyclovir-sensitive HSV2 HG32 in african green monkey Vero cells assessed as inhibition of virus plaque formation. It is filed as functional, organism-based. As to conditions: Human alphaherpesvirus 2, HG32, Vero. A digest of the protocol: as §2
For data set [10], the system named is Human alphaherpesvirus 2. The data set can be described thus: Antiviral activity against HSV2. It is filed as functional, organism-based.
Data set [11] has as its system Human alphaherpesvirus 3. Nature of the data set: Antiviral activity against thymidine kinase deficient VZV YS/R infected HEL cells assessed as reduction in virus plaque formation after 5 days. It is filed as functional, organism-based. As to conditions: Human alphaherpesvirus 3, YS/R, 120 h.
Data set [12] deals with Human alphaherpesvirus 1. Nature of the data set: Antiviral activity against HSV1 KOS in HEL cells assessed as inhibition of virus induced cytopathicity within 48 hrs. The data set is classed as functional, organism-based. As to conditions: Human alphaherpesvirus 1, KOS. The method, boiled down:
as §1

Some results are limits rather than exact numbers.

Broadly, the EC50 is the concentration at which the effect is half-maximal. One may read the CC50 as the concentration that lowers cell viability or growth by half.

For `COC(=O)[C@H](C)NP(=O)(OCCOCn1cnc2c(=O)[nH]c(N)nc21)Oc1ccccc1` (some centres not stated), the EC50 with Human alphaherpesvirus 1 [1] was 80 µM; in the data set on Human alphaherpesvirus 3 [4], 19 µM; in the data set with Human alphaherpesvirus 2 [5] it was 18.7 µM; with Human alphaherpesvirus 3 [6] it was 24 µM; with Human alphaherpesvirus 2 [7], 15 µM; in the data set with Human alphaherpesvirus 3 [8], 20 µM. Also, the figures for the EC50 with Human alphaherpesvirus 2 [9], in the data set with Human alphaherpesvirus 2 [10] and with Human alphaherpesvirus 3 [11] were 43.1 µM, at least 100 µM and 16 µM, respectively. Moreover, the MCC in data set [2] is above 100 µM. Besides, in data set [3], the half-maximal cytotoxic concentration (CC50) amounted to 162 µM.

Regarding `COC(=O)[C@H](C)NP(=O)(OCCOCn1cnc2c(=O)[nH]c(N)nc21)Oc1cccc2ccccc12` (some centres not stated), the EC50 in the data set with Human alphaherpesvirus 1 [1] was 80 µM; with Human alphaherpesvirus 3 [4] it was 7.6 µM; in the data set with Human alphaherpesvirus 2 [5], 15 µM; with Human alphaherpesvirus 3 [6], 22 µM; in the data set on Human alphaherpesvirus 3 [8], 10.9 µM; with Human alphaherpesvirus 2 [9] it was 40.4 µM. In the data set on Human alphaherpesvirus 3 [11], the concentration for a half-maximal effect (EC50) turned out to be 6.1 µM. In addition, the MCC in data set [2] was above 50 µM. In addition, the cytotoxic concentration (CC50) in data set [3] is above 100 µM.

As to `C[C@H](NP(=O)(OCCOCn1cnc2c(=O)[nH]c(N)nc21)Oc1ccccc1)C(=O)OCc1ccccc1` (some centres not stated), in [2], the MCC was above 50 µM. Also, in [3], the half-maximal cytotoxic concentration (CC50) is above 100 µM. Besides, the 50% effective concentration (EC50) in the data set with Human alphaherpesvirus 3 [4] was 0.72 µM; in the data set with Human alphaherpesvirus 2 [5], 15.5 µM; with Human alphaherpesvirus 1 [12] it was 0.9 µM; in the data set with Human alphaherpesvirus 3 [6], 1.8 µM; with Human alphaherpesvirus 2 [7] it was 1.4 µM; in the data set on Human alphaherpesvirus 3 [8], 1 µM. For the same compound, the values for the half-maximal effective concentration (EC50) with Human alphaherpesvirus 2 [9] and with Human alphaherpesvirus 3 [11] were 20.3 µM and 0.59 µM, respectively.

`Nc1nc2c(ncn2COCCO)c(=O)[nH]1` [ACYCLOVIR]: in [2], the MCC was above 250 µM. Besides, the CC50 in data set [3] came to 1350 µM. Also, the EC50 was above 100 µM with Human alphaherpesvirus 2 [5] and 6 µM with Human alphaherpesvirus 2 [9].

As to `C[C@H](NP(=O)(OCCOCn1cnc2c(=O)[nH]c(N)nc21)Oc1cccc2ccccc12)C(=O)OCc1ccccc1` (some centres not stated), the EC50 with Human alphaherpesvirus 1 [1] amounted to 11 µM; in the data set on Human alphaherpesvirus 3 [4], 7.2 µM; in the data set on Human alphaherpesvirus 2 [5], 14.5 µM; with Human alphaherpesvirus 3 [6] it was 6.9 µM; in the data set on Human alphaherpesvirus 3 [8], 3.3 µM; in the data set on Human alphaherpesvirus 2 [9], 9.8 µM. Besides, the MCC in data set [2] was above 50 µM. For the same compound, the CC50 in [3] worked out at 20 µM.

For `Nc1nc2c(ncn2COCCOP(=O)(N[C@@H](Cc2ccccc2)C(=O)OCc2ccccc2)Oc2ccccc2)c(=O)[nH]1` (some centres not stated), the concentration for a half-maximal effect (EC50) in the data set with Human alphaherpesvirus 1 [1] is above 100 µM; in the data set on Human alphaherpesvirus 3 [4] it was 5.2 µM; in the data set on Human alphaherpesvirus 2 [5] it was 33.2 µM; in the data set with Human alphaherpesvirus 3 [6] it was 8.4 µM; with Human alphaherpesvirus 2 [7] it was 8 µM; with Human alphaherpesvirus 3 [8], 6.6 µM. In addition, the concentration for a half-maximal effect (EC50) was 20.3 µM with Human alphaherpesvirus 2 [9] and 10 µM in the data set on Human alphaherpesvirus 3 [11]. Besides, the MCC in data set [2] is above 50 µM. In data set [3], the CC50 worked out at 86.9 µM.
